Data as given in ChEMBL document CHEMBL4680104, “Structure-Based Optimization of Small-Molecule Inhibitors for the β-Catenin/B-Cell Lymphoma 9 Protein-Protein Interaction” (J Med Chem, 2018).
Active and inactive are the calls of the source. The calls are words filed in the database; no cut-off is given here.

Key:
SW480 [1] = assay: Cytotoxicity in human SW480 cells assessed as reduction in cell viability incubated for 72 hrs by MTS assay; format: functional, cell-based; details: SW480, 72 h
Outline: (§1)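 Cells seeded at 5 × 10^3 cells/well, kept overnight at 37 °C, then exposed to inhibitors at various concentrations for 72 h. Viability read with a freshly mixed PMS (0.92 mg/mL) : MTS (2 mg/mL) reagent at 1:19, incubated 3 h at 37 °C, A490 measured. […] Triplicate; mean ± SD.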

[2] = target: T1, beta-catenin-B-cell lymphoma 9 protein complex (Homo sapiens, UniProt P35222); assay: Inhibition of protein interaction between C-terminal 6x-histidine tagged full-length beta-catenin (1 to 781 residues) (unknown origin)/N-terminal biotinylated human BCL9 ( 350 to 375 residues) incubated for 1 hr by Alpha-screen competitive inhibition assay; format: protein-complex assay
T1 sequence (P35222 whole entry): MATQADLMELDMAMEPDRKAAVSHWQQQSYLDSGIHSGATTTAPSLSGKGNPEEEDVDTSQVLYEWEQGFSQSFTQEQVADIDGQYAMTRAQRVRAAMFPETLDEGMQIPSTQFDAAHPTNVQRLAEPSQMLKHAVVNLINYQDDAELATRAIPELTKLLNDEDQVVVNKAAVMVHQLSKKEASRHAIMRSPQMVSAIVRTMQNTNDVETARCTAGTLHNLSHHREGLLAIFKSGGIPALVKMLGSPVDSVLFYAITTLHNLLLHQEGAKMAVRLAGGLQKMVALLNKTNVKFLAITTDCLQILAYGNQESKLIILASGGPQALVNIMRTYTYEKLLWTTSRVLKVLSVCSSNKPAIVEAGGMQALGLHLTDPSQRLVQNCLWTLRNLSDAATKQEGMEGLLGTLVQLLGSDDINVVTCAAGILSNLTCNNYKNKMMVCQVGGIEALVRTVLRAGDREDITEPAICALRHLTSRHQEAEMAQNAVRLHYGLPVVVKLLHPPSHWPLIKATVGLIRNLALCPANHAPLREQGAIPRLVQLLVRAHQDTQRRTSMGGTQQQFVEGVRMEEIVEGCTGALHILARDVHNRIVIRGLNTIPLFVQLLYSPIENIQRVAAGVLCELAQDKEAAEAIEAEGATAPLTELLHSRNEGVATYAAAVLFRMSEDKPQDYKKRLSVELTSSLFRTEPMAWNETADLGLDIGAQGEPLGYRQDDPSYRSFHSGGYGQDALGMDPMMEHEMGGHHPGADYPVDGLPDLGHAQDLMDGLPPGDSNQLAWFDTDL
T1 sequence (O00512 whole entry): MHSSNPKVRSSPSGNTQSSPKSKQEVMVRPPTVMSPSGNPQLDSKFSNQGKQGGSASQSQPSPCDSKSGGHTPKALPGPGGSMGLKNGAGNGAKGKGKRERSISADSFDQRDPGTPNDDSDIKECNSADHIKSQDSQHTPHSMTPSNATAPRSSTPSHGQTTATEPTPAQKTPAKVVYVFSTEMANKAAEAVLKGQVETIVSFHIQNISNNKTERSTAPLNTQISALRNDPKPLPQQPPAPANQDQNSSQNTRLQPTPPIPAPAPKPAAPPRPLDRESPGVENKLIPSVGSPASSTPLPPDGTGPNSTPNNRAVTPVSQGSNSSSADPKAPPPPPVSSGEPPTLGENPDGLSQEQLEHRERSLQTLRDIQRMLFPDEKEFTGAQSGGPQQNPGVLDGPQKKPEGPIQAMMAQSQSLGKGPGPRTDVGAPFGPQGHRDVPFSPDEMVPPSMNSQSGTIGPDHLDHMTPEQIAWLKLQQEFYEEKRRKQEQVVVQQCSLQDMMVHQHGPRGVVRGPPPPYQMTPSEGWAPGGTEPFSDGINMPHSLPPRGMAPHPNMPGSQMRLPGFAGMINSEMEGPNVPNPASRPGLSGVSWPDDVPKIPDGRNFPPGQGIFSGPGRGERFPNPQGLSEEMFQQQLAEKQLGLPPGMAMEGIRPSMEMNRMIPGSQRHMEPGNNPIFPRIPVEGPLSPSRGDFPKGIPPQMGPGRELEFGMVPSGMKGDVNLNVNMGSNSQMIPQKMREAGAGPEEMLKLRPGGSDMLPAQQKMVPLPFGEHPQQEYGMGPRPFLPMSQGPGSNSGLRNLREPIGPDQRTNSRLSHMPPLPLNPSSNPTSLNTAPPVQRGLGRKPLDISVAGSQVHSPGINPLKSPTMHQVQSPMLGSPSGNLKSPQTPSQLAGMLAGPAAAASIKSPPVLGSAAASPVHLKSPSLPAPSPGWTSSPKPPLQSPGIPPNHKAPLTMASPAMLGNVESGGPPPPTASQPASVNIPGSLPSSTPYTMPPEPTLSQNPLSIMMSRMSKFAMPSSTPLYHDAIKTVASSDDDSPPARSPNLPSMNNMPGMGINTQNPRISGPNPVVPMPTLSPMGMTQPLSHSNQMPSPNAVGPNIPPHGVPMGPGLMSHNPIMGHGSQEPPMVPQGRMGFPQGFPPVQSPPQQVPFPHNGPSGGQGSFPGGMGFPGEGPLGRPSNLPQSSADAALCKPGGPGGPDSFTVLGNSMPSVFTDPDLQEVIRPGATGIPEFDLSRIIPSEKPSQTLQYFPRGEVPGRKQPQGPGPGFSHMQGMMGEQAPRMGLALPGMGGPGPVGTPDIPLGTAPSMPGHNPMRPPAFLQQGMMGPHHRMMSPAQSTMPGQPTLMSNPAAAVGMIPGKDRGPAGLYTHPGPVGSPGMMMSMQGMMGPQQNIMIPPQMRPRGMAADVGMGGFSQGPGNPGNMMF
Outline: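 Full-length β-catenin (residues 1–781) with a C-terminal His6 tag was expressed in E. coli BL21(DE3) after IPTG induction at 20 °C. It was purified by Ni-NTA, anion-exchange and size-exclusion chromatography. For the assay, 40 nM β-catenin was preincubated for 30 min at 4 °C with 5 nM biotinylated BCL9 or 10 nM biotinylated E-cadherin. Inhibitor was then added for 1 h at 4 °C, followed by 10 μg/mL donor and acceptor beads for 1 h at 4 °C. IC50 was obtained by nonlinear fit and converted to Ki by the Nikolovska-Coleska method. Triplicate, mean ± SD.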

SW480 [3] = assay: Cytotoxic activity in human SW480 cells at 800 uM incubated for 4 hrs by LDH release assay; format: cell-based; details: sw480, 4 h
Outline: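 SW480 cells were seeded at 2 × 10^4 cells/well and kept overnight at 37 °C. They were then exposed to a range of inhibitor concentrations for 4 h. LDH in the culture supernatant was measured with a diagnostic kit by absorbance at 490 nm. Percent cytotoxicity was calculated from experimental release against maximum release, with background subtracted. Run in triplicate.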

HCT-116 = assay: Cytotoxicity in human HCT-116 cells assessed as reduction in cell viability incubated for 72 hrs by MTS assay; format: functional, cell-based; details: HCT-116, 72 h; outline: as §1
[4] = target: T1, beta-catenin-B-cell lymphoma 9 protein complex; assay: Inhibition of protein interaction between beta-catenin (unknown origin)/BCL9 in human SW480 cells transfected with beta-catenin assessed as reduction in Wnt/beta-catenin transactivation incubated for 24 hrs by Wnt-responsive TOP-Flash luciferase reporter assay; format: cell-based
[5] = target: T1, beta-catenin-B-cell lymphoma 9 protein complex; assay: Inhibition of protein interaction between beta-catenin (unknown origin)/BCL9 in HEK293 cells transfected with beta-catenin assessed as reduction in Wnt/beta-catenin transactivation incubated for 24 hrs by Wnt-responsive TOP-Flash luciferase reporter assay; format: cell-based
Outline: (§2)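 HEK293 cells were cotransfected using FuGENE6 with 45 ng TOPFlash or FOPFlash reporter, 135 ng pcDNA3.1-β-catenin and 20 ng pCMV-RL normalization reporter. After 24 h in DMEM with 10% FBS at 37 °C, inhibitors or DMSO were added for 24 h. Reporter activity was read with a dual luciferase system, normalized, and compared with DMSO-treated cells. Triplicate.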

MDA-MB-231 = assay: Cytotoxicity in human MDA-MB-231 cells assessed as reduction in cell viability incubated for 72 hrs by MTS assay; format: functional, cell-based; details: MDA-MB-231, 72 h
Outline: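 Triple-negative breast cancer line seeded at 5 × 10^3 cells/well, held overnight at 37 °C, then exposed to inhibitor over a concentration range for 72 h. Viability read out with a fresh 1:19 mix of PMS (0.92 mg/mL) and MTS (2 mg/mL), incubated 3 h at 37 °C, A490 measured.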

A549 = assay: Cytotoxicity in human A549 cells assessed as reduction in cell viability incubated for 72 hrs by MTS assay; format: functional, cell-based; details: A549, 72 h; outline: as §1
[6] = target: T2, beta-catenin-B-cell lymphoma 9 protein complex (Homo sapiens) (UniProt P35222+O00512); assay: Inhibition of protein interaction between beta-catenin (unknown origin)/BCL9 in human HEK293 cells transfected with beta-catenin assessed as reduction in Wnt/beta-catenin transactivation incubated for 24 hrs by Wnt-responsive FOP-Flash luciferase reporter assay
[7] = target: T2, beta-catenin-B-cell lymphoma 9 protein complex (Homo sapiens); assay: Inhibition of protein interaction between beta-catenin (unknown origin)/BCL9 in HEK293 cells transfected with beta-catenin assessed as reduction in Wnt/beta-catenin transactivation incubated for 24 hrs by Wnt-responsive FOP-Flash luciferase reporter assay; format: cell-based; outline: as §2
[8] = Inhibition of protein interaction between beta-catenin D145A/E155A mutant (unknown origin)/N-terminal biotinylated human BCL9 ( 350 to 375 residues) incubated for 1 hr by Alpha-screen competitive inhibition assay
[9] = Inhibition of protein interaction between beta-catenin K181A mutant (unknown origin)/N-terminal biotinylated human BCL9 ( 350 to 375 residues) incubated for 1 hr by Alpha-screen competitive inhibition assay
[10] = Inhibition of protein interaction between beta-catenin D145A mutant (unknown origin)/N-terminal biotinylated human BCL9 ( 350 to 375 residues) incubated for 1 hr by Alpha-screen competitive inhibition assay

Row | SMILES | IC50 (SW480 [1]) | Ki [2] | Activity (SW480 [3]) | IC50 (HCT-116) | IC50 [4] | IC50 [5] | IC50 (MDA-MB-231) | IC50 (A549) | inhibition [6] | inhibition [7] | Ki [8] | Ki [9] | Ki [10]
1 | Cl.Cl.O=C(O)c1ccc(F)c(-c2cc(NC(=O)c3ccc(O[C@H]4CCNC4)c(-c4ccc(F)c(F)c4)c3)ccc2O[C@H]2CCNC2)c1 | > 400 µM | 12 µM | Non-Toxic | > 400 µM | > 400 µM | – | – | – | – | – | – | – | –
2 | Cl.Cl.NC(=O)c1cccc(-c2cc(NC(=O)c3ccc(O[C@H]4CCNC4)c(-c4ccc(F)c(F)c4)c3)ccc2O[C@H]2CCNC2)c1 | 190 µM | 5.6 µM | Non-Toxic | – | – | – | – | – | – | – | – | – | –
3 | Cl.Cl.O=C(O)c1cccc(-c2cc(NC(=O)c3ccc(O[C@H]4CCNC4)c(-c4ccc(F)c(F)c4)c3)ccc2O[C@H]2CCNC2)c1 | > 400 µM | 5.4 µM | Non-Toxic | > 400 µM | 368 µM | – | – | – | – | – | – | – | –
4 | Cl.Cl.O=C(O)c1ccc(-c2cc(NC(=O)c3ccc(O[C@H]4CCNC4)c(-c4ccc(F)c(F)c4)c3)ccc2O[C@H]2CCNC2)cc1 | > 400 µM | 3.7 µM | Non-Toxic | > 400 µM | 391 µM | – | – | – | – | – | – | – | –
5 | CC(=O)Nc1cccc(-c2cc(NC(=O)c3ccc(O[C@H]4CCNC4)c(-c4ccc(F)c(F)c4)c3)ccc2O[C@H]2CCNC2)c1.Cl.Cl | 160 µM | 5.2 µM | Non-Toxic | – | – | – | – | – | – | – | – | – | –
6 | CS(=O)(=O)Nc1cccc(-c2cc(NC(=O)c3ccc(O[C@H]4CCNC4)c(-c4ccc(F)c(F)c4)c3)ccc2O[C@H]2CCNC2)c1.Cl.Cl | 95 µM | 5.9 µM | Non-Toxic | – | – | – | – | – | – | – | – | – | –
7 | Fc1ccc(-c2cc(-c3cnc4cc(O[C@H]5CCNC5)c(-c5ccc(F)c(F)c5)cc4c3)ccc2O[C@H]2CCNC2)cc1 | 1.7 µM | 2.2 µM | – | 2.2 µM | 7.9 µM | 14 µM | 3.1 µM | 7.5 µM | Active | Active | – | – | –
8 | Cl.Cl.O=C(Nc1ccc(O[C@H]2CCNC2)c(-c2cccc(-c3nn[nH]n3)c2)c1)c1ccc(O[C@H]2CCNC2)c(-c2ccc(F)c(F)c2)c1 | 140 µM | 1 µM | Non-Toxic | 190 µM | – | – | 92 µM | 410 µM | – | – | 18 µM | 4.9 µM | 6.5 µM
9 | Cl.Cl.NS(=O)(=O)c1ccc(-c2cc(NC(=O)c3ccc(O[C@H]4CCNC4)c(-c4ccc(F)c(F)c4)c3)ccc2O[C@H]2CCNC2)cc1 | 220 µM | 5.6 µM | Non-Toxic | – | > 200 µM | > 200 µM | – | – | – | – | – | – | –
10 | Cl.Cl.O=C(Nc1ccc(O[C@H]2CCNC2)c(-c2ccc(-c3nn[nH]n3)cc2)c1)c1ccc(O[C@H]2CCNC2)c(-c2ccc(F)c(F)c2)c1 | 86 µM | 4.6 µM | Non-Toxic | – | – | – | – | – | – | – | – | – | –
11 | Cl.Cl.NC(=O)c1ccc(-c2cc(NC(=O)c3ccc(O[C@H]4CCNC4)c(-c4ccc(F)c(F)c4)c3)ccc2O[C@H]2CCNC2)cc1 | 160 µM | 4.7 µM | Non-Toxic | – | – | – | – | – | – | – | – | – | –
